{"source": "PubChem BioAssay AID652011", "about": "(Sanford-Burnham Center for Chemical Genomics, 2013)", "note": "Values joined by “and” are separate entries in the source; they are usually repeats but may differ in a detail not shown here. Equal values may be shown once.", "data": [{"biological_target": "Hypoxia-inducible factor 1-alpha (Homo sapiens) (UniProt Q16665)", "sequence (Q16665 whole entry, looked up)": "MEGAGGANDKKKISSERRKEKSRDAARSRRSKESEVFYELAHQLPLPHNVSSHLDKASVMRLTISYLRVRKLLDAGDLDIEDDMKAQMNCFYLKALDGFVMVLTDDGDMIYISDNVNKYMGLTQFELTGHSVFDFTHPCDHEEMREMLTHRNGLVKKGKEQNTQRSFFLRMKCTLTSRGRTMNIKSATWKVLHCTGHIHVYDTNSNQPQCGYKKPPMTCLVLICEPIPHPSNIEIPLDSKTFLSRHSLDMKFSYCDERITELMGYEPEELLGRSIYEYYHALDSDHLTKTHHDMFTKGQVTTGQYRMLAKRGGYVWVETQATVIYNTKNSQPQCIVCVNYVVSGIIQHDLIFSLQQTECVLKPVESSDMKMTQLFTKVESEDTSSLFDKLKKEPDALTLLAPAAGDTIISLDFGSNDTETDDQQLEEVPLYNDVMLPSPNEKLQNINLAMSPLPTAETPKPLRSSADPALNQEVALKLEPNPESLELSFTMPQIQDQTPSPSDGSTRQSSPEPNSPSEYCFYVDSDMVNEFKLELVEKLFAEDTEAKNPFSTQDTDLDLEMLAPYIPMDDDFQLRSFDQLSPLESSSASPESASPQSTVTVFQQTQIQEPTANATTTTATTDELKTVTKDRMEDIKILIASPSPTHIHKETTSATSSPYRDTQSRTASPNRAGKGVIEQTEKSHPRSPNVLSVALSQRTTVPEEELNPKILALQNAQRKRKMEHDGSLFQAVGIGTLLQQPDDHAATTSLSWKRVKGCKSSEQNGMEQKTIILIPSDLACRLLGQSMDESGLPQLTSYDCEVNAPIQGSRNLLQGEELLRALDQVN", "test": "HIF reporter inhibition across pancreatic and renal lines – cell-based, luminescence, MIAPaCa-2, 786-0, panel, SAR follow-up (AID 652011)", "conditions": "MIAPaCa-2/PANC HIF reporter, luciferase luminescence, desferoxamine, overnight, HIF1a, run 1; at 99 µM (top of the series)", "how_it_was_run": "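Probe or stimulus: desferoxamine stimulus; times: overnight seeding and compound exposure, 37 °C, 5% CO2, 10-min detection; signal: One-Glo luciferase luminescence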", "values": [{"smiles": "CCNC(=O)CCc1nc(-c2cccc(OC)c2)no1", "inhibition": "-42.1%"}, {"smiles": "CCNC(=O)CCc1nc(-c2ccccc2)no1", "inhibition": "-39.4%"}, {"smiles": "CC(C)(C)NC(=O)CCc1nc(-c2ccc(C(C)(C)C)cc2)no1", "inhibition": "84.3%"}, {"smiles": "CC(C)NC(=O)CCc1nc(-c2ccc(C(C)(C)C)cc2)no1", "inhibition": "17.3%"}, {"smiles": "CCc1ccc(-c2noc(CCC(=O)NC3CC3)n2)cc1", "inhibition": "-66.8%"}, {"smiles": "CCc1ccc(-c2noc(CCC(=O)NC)n2)cc1", "inhibition": "-61.6%"}, {"smiles": "CN(C)C(=O)CCc1nc(-c2ccc(C(C)(C)C)cc2)no1", "inhibition": "-59.6% and -77.5%"}, {"smiles": "CC(C)(C)c1ccc(-c2noc(CCC(=O)Nc3ccccc3)n2)cc1", "inhibition": "43%"}, {"smiles": "CCN(CC)C(=O)CCc1nc(-c2ccc(C(C)(C)C)cc2)no1", "inhibition": "-20.8% and 47.7%"}, {"smiles": "CC(C)CNC(=O)CCc1nc(-c2ccc(C(C)(C)C)cc2)no1", "inhibition": "-21.6%"}, {"smiles": "CC(C)(C)c1ccc(-c2noc(CCC(=O)NC3CC3)n2)cc1", "inhibition": "-50.8%"}, {"smiles": "CC(C)(C)c1ccc(-c2noc(CCC(=O)NCc3ccco3)n2)cc1", "inhibition": "86.8% and 85.5%"}, {"smiles": "CCOc1ccc(-c2noc(CCC(=O)O)n2)cc1", "inhibition": "73.4%"}, {"smiles": "CCOc1ccc(-c2noc(CCC(=O)NC)n2)cc1", "inhibition": "-41.9%"}, {"smiles": "CCNC(=O)CCc1nc(-c2ccc(OCC)cc2)no1", "inhibition": "-79.8%"}, {"smiles": "CC(C)(C)c1ccc(-c2noc(CCC(=O)NCC3CCCO3)n2)cc1", "note": "(stereo unspecified)", "inhibition": "-24.5%"}, {"smiles": "CCNC(=O)CCc1nc(-c2ccccc2Cl)no1", "inhibition": "-17.5%"}, {"smiles": "CNC(=O)CCc1nc(-c2ccccc2)no1", "inhibition": "-13.3% and 12%"}, {"smiles": "CC(C)(C)c1ccc(-c2noc(CCC(N)=O)n2)cc1", "inhibition": "8.32% and -17.9%"}, {"smiles": "CCNC(=O)CCc1nc(-c2ccc(C(C)C)cc2)no1", "inhibition": "-33%"}, {"smiles": "CCCCc1ccc(-c2noc(CCC(=O)NC)n2)cc1", "inhibition": "-40.2%"}, {"smiles": "O=C(CCc1nc(-c2ccccc2)no1)NC1CC1", "inhibition": "-33.5%"}, {"smiles": "CC(C)(C)NC(=O)CCc1nc(-c2ccccc2)no1", "inhibition": "-47.1%"}, {"smiles": "CC(C)c1ccc(-c2noc(CCC(=O)NC(C)(C)C)n2)cc1", "inhibition": "-0.968%"}, {"smiles": "CNC(=O)CCc1nc(-c2ccc(OC)cc2)no1", "inhibition": "-51.1%"}, {"smiles": "CNC(=O)CCc1nc(-c2ccc(Cl)cc2)no1", "inhibition": "-25.6%"}, {"smiles": "CC(C)(C)c1ccc(-c2noc(CCC(=O)Nc3cccc([N+](=O)[O-])c3)n2)cc1", "inhibition": "96.4%"}, {"smiles": "C=CCNC(=O)CCc1nc(-c2ccc(C(C)(C)C)cc2)no1", "inhibition": "-8.77%"}, {"smiles": "CC(C)c1ccc(-c2noc(CCC(=O)NC3CC3)n2)cc1", "inhibition": "-58.4%"}, {"smiles": "CCNC(=O)CCc1nc(-c2ccc(C(C)(C)C)cc2)no1", "inhibition": "-11.3% and -13.8%"}, {"smiles": "CCCNC(=O)CCc1nc(-c2ccc(C(C)(C)C)cc2)no1", "inhibition": "-1.08%"}]}]}
